This is one part of a sample in which hits are shown more often than they occur.
A1 apoptosis 2 – A1 inhibition read as caspase activation; MEF A1-2A-BIM cells, caspase-Glo luminescence, 3 h; percent of clofoctol response, DMSO zero; AID 2465; caspase activation, % (no concentration beside the values); 24,000 tested, under 10 active; in the data active means caspase activation above about 5.9%; inconclusive means no clear call, values can overlap the other calls; inactive means below about 2.2%
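Material: A1-2A-BIM-expressing MEF cells. Buffer or medium: RPMI-1640 plus 10% FBS. Incubation: cells settled overnight, compound exposure 3 h at 37 °C, 5% CO2. Signal: Caspase-Glo 3/7 luminescence, 1 h at room temperature.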
T cruzi HTS – intracellular Trypanosoma cruzi inhibition. activity score (inhibition), % at 5.01 µM. intracellular Trypanosoma cruzi in host cells, plate reader. 22,000 compounds, 4.9% hits. AID 651903; in the data active means activity score above about 55%; inconclusive means no clear call, values can overlap the other calls;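 further: parasites and compound incubated about four days before reading; 0% = median of neutral control wells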
INS-1E ATP HTS – INS-1E beta cell protection from cytokine death | INS-1E cytokine-induced death, ATP luminescence, 48 h; normalised: neutral wells 0, positive control 100 | protection from cytokine-induced ATP loss, % at 10 µM | 20,000 compounds, 0.1% hits;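 active means mean replicate protection from cytokine-induced ATP loss at least 50% and at least 75% of replicates each reaching 50%; inconclusive means meets only one of the two criteria, mean or replicate share; inactive means fails both the mean and replicate share criteria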
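assay system = INS-1E rat insulinoma cells | amount = 8000 cells per well | medium = phenol-red-free RPMI with 5% fetal bovine serum | doses = one compound concentration, pin transfer | timing = 48 h cytokine plus compound treatment, 10 min reagent incubation | also added = IL-1β, TNF-α and IFN-γ cytokine mix | signal = CellTiter-Glo luminescence measuring cellular ATP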
Starred values were filed as active, the others as inactive; ? = inconclusive; / = not tested or not shown.

SMILES	A1 apoptosis 2	T cruzi HTS	INS-1E ATP HTS
C[C@H](CO)N1C[C@H](C)[C@@H](CN(C)C(=O)Nc2ccc(C(F)(F)F)cc2)Oc2ccc(NC(=O)Nc3ccc(C(F)(F)F)cc3)cc2C1=O	/	?	-103
C[C@@H]1CN([C@H](C)CO)C(=O)Cc2cc(NC(=O)C3CCCCC3)ccc2O[C@@H]1CN(C)Cc1ccc(Cl)c(Cl)c1	/	57*	-78
C[C@@H]1CCCCO[C@H](CN(C)Cc2ccc(C(F)(F)F)cc2)[C@H](C)CN([C@@H](C)CO)C(=O)c2cc(NS(=O)(=O)c3cn(C)cn3)ccc2O1	-1	/	/
C[C@H](CO)N1C[C@H](C)[C@H](CN(C)Cc2ccc3c(c2)OCO3)Oc2c(NC(=O)Nc3ccc(F)cc3)cccc2C1=O	/	50	-22
Cc1ccc(S(=O)(=O)Nc2ccc3c(c2)C(=O)N([C@H](C)CO)C[C@H](C)[C@H](CN(C)Cc2ccc(C(F)(F)F)cc2)OCCCC[C@@H](C)O3)cc1	/	66*	-36
C[C@H]1CN([C@@H](C)CO)C(=O)c2cccc(NC(=O)c3ccncc3)c2O[C@H]1CN(C)Cc1ccccc1	/	81*	3
C[C@@H]1CN([C@H](C)CO)C(=O)Cc2cc(NC(=O)Nc3cccc4ccccc34)ccc2O[C@@H]1CN(C)Cc1ccc(Oc2ccccc2)cc1	1	69*	-16
C[C@@H]1CN([C@H](C)CO)C(=O)c2cccc(NC(=O)Nc3ccccc3)c2O[C@H]1CN(C)C(=O)Nc1ccc(C(F)(F)F)cc1	0	0	3
C[C@@H]1CCCCO[C@@H](CN(C)C(=O)Nc2ccc(C(F)(F)F)cc2)[C@@H](C)CN([C@H](C)CO)C(=O)c2cc(NC(=O)Cc3ccccc3)ccc2O1	/	59*	-5
C[C@H](CO)N1C[C@H](C)[C@@H](CN(C)C(=O)C2CCCCC2)OCCCC[C@H](C)Oc2ccc(NC(=O)Nc3ccccc3)cc2C1=O	-1	/	/
C[C@H]1CN([C@@H](C)CO)C(=O)c2cccc(NC(=O)C3CCCCC3)c2O[C@H]1CN(C)Cc1ccc(C(=O)Nc2ccccc2N)cc1	/	66*	3
CNC[C@@H]1OCCCC[C@H](C)Oc2ccc(NC(=O)NC(C)C)cc2C(=O)N([C@H](C)CO)C[C@H]1C	-1	/	/
CC(C)NC(=O)Nc1ccc2c(c1)C(=O)N([C@@H](C)CO)C[C@H](C)[C@@H](CN(C)Cc1ccc(C(=O)Nc3ccccc3N)cc1)O2	/	58*	-15
COc1cc(Cl)c(/C=N\NC(=O)CCCCC(=O)NO)c(Cl)c1OC	-1	18	68*
C[C@@H]1CN([C@H](C)CO)C(=O)Cc2cc(NC(=O)C3CCCCC3)ccc2O[C@H]1CN(C)Cc1ccc(Cl)c(Cl)c1	/	50	-31
C[C@H](CO)N1C[C@H](C)[C@H](CN(C)S(C)(=O)=O)OCCCC[C@H](C)Oc2ccc(NC(=O)Cc3ccccc3)cc2C1=O	-1	/	/
C[C@@H]1CCCCO[C@H](CN(C)Cc2ccc(Cl)c(Cl)c2)[C@@H](C)CN([C@H](C)CO)C(=O)c2cc(NC(=O)Nc3cccc4ccccc34)ccc2O1	1	62*	-17
C[C@H](CO)N1C[C@H](C)[C@H](CN(C)Cc2ccncc2)Oc2c(NC(=O)c3ccncc3)cccc2C1=O	0	-8	4
COc1ccc(S(=O)(=O)Nc2ccc3c(c2)C(=O)N([C@@H](C)CO)C[C@H](C)[C@@H](CN(C)C(=O)Nc2ccc(C(F)(F)F)cc2)OCCCC[C@@H](C)O3)cc1	-1	/	/
C[C@H](CO)N1C[C@H](C)[C@@H](CN(C)S(=O)(=O)c2ccc(Oc3ccccc3)cc2)OCc2cnnn2CCCC1=O	0	73*	/
C[C@@H]1CN([C@H](C)CO)C(=O)Cc2cc(NC(=O)Nc3ccc(F)cc3)ccc2O[C@H]1CN(C)Cc1ccc(Cl)c(Cl)c1	1	62*	-51
C[C@@H]1CN([C@@H](C)CO)C(=O)c2cc(NC(=O)Cc3cn(C)c4ccccc34)ccc2O[C@H]1CN(C)Cc1ccc(C(F)(F)F)cc1	-2	82*	-24
C[C@H]1CN([C@@H](C)CO)C(=O)Cc2cc(NC(=O)Nc3ccccc3)ccc2O[C@@H]1CN(C)Cc1ccc(C(=O)Nc2ccccc2N)cc1	-1	/	/
C[C@H](CO)N1C[C@H](C)[C@H](CN(C)Cc2ccc(C(F)(F)F)cc2)Oc2ccc(NC(=O)Nc3ccccc3)cc2CC1=O	0	26	-15
C[C@H]1CN([C@@H](C)CO)C(=O)c2cccc(N(C)C)c2O[C@@H]1CN(C)Cc1ccccc1	-1	-12	1
SMILES	A1 apoptosis 2	T cruzi HTS	INS-1E ATP HTS
COc1ccc(NC(=O)Nc2ccc3c(c2)CC(=O)N([C@H](C)CO)C[C@H](C)[C@@H](CN(C)Cc2ccc(-c4ccccc4)cc2)O3)cc1	0	/	/
O=C(NO)c1ccc(C(=O)N/N=C/c2ccc(Br)o2)cc1	1	-17	8
Cc1ccc(S(=O)(=O)N(C)C[C@H]2Oc3ccc(NS(=O)(=O)c4ccc(Cl)cc4)cc3CC(=O)N([C@@H](C)CO)C[C@H]2C)cc1	1	?	-18
C[C@H]1CN([C@@H](C)CO)C(=O)Cc2cc(NC(=O)Nc3ccc(F)cc3)ccc2O[C@@H]1CN(C)Cc1ccc(Cl)c(Cl)c1	/	?	-46
C[C@H]1CN([C@@H](C)CO)C(=O)c2cccc(NC(=O)C3CC3)c2O[C@H]1CN(C)Cc1ccc(Oc2ccccc2)cc1	/	-3	-6
C[C@@H]1CN([C@@H](C)CO)C(=O)Cc2cc(NC(=O)Nc3cccc4ccccc34)ccc2O[C@H]1CN(C)Cc1ccc(Cl)c(Cl)c1	1	/	/
C[C@H](CO)N1C[C@H](C)[C@@H](CN(C)S(=O)(=O)c2ccccc2)Oc2c(NC(=O)c3nc4ccccc4s3)cccc2C1=O	/	42	1
Cc1noc(C)c1S(=O)(=O)Nc1ccc2c(c1)C(=O)N([C@@H](C)CO)C[C@@H](C)[C@@H](CN(C)Cc1ccc(C(=O)Nc3ccccc3N)cc1)O2	1	54	-3
C[C@@H]1CN([C@H](C)CO)C(=O)CCCn2nncc2CO[C@H]1CN(C)Cc1ccc(-c2ccccc2)cc1	/	10	-9
C[C@H]1CN([C@@H](C)CO)C(=O)Cc2cc(NC(=O)Nc3ccc(C(F)(F)F)cc3)ccc2O[C@H]1CN(C)Cc1ccccc1	/	70*	-89
Cc1ccc(S(=O)(=O)N(C)C[C@H]2Oc3c(NC(=O)CCCCCC(=O)Nc4ccccc4N)cccc3C(=O)N([C@@H](C)CO)C[C@@H]2C)cc1	1	/	/
C[C@@H]1CN([C@H](C)CO)C(=O)c2cccc(NS(C)(=O)=O)c2O[C@@H]1CN(C)Cc1ccc(Cl)c(Cl)c1	1	-10	-4
Cc1ccccc1/C=N/NC(=O)c1ccccn1	-11	-20	5
C[C@H](CO)N1C[C@H](C)[C@H](CN(C)S(=O)(=O)c2ccc(C#N)cc2)Oc2ncc(C#Cc3ccccc3)cc2C1=O	0	40	/

Assay outcomes from PubChem BioAssay.
